Measurements published in ChEMBL document CHEMBL1938298, “Synthesis and characterization of [¹²⁵I]2-iodo N-[(S)-{(S)-1-methylpiperidin-2-yl}(phenyl)methyl]3-trifluoromethyl-benzamide as novel imaging probe for glycine transporter 1” (Bioorg Med Chem, 2011).
One block for each compound: values may come before it.

What was measured:
[1] = biological target: T1, Sodium- and chloride-dependent glycine transporter 1 (Rattus norvegicus) (UniProt P28572); experiment: Binding affinity to GlyT1 in rat brain cerebral cortex at 0.03 to 0.04 nM preincubated for 20 mins in binding buffer before compound addition measured after 30 mins by autoradiography in presence of 1 mM GlyT1 substrate glycine relative to control; assay type: tissue-based; settings: tested as the 125I-labelled form
T1 sequence (whole entry): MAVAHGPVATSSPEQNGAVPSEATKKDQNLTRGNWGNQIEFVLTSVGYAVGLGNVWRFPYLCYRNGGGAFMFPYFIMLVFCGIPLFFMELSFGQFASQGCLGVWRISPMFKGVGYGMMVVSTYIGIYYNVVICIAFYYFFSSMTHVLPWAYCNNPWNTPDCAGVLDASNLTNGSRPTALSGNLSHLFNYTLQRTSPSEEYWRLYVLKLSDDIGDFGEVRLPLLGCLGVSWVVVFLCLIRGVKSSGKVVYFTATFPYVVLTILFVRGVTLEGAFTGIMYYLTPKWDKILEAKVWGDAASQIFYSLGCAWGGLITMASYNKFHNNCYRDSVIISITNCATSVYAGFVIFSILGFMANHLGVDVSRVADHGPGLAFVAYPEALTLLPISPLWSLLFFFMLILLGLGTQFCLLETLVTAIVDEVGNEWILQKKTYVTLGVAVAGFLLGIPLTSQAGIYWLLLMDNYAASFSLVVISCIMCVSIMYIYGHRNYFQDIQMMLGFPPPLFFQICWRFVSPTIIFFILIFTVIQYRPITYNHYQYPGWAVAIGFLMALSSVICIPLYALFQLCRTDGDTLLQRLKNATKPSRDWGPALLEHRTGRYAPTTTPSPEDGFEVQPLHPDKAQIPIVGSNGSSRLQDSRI
Method in brief: (§1)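 Rat brain sagittal sections (20 µm) preincubated 20 min at 25 °C in Tris-HCl buffer pH 7.5 (NaCl, KCl, MgCl2, CaCl2), then 30 min at 25 °C with [125I] tracer (100 kBq, 0.03–0.04 nM) plus competitor (10 µM; glycine 1 or 10 mM). Cold washes, imaging plate 3 days, ROI PSL minus background per mm². % control from ≥triplicate slices, three rats.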

[2] = biological target: T1, Sodium- and chloride-dependent glycine transporter 1 (Rattus norvegicus); experiment: Binding affinity to GlyT1 in rat brain medullary region at 0.03 to 0.04 nM preincubated for 20 mins in binding buffer before compound addition measured after 30 mins by autoradiography in presence of GlyT1 inhibitor N-Me-SSR504734 relative to control; assay type: tissue-based; settings: tested as the 125I-labelled form; method in brief: as §1
[3] = biological target: T1, Sodium- and chloride-dependent glycine transporter 1 (Rattus norvegicus); experiment: Binding affinity to GlyT1 in rat brain medullary region at 0.03 to 0.04 nM preincubated for 20 mins in binding buffer before compound addition measured after 30 mins by autoradiography in presence of 0.01 mM GlyT2 inhibitor ORG25543 relative to control; assay type: tissue-based; settings: tested as the 125I-labelled form; method in brief: as §1
[4] = biological target: T1, Sodium- and chloride-dependent glycine transporter 1 (Rattus norvegicus); experiment: Binding affinity to GlyT1 in rat brain medullary region at 0.03 to 0.04 nM preincubated for 20 mins in binding buffer before compound addition measured after 30 mins by autoradiography in presence of 0.01 mM NMDA receptor glycine site antagonist L-701,324 relative to control; assay type: tissue-based; settings: tested as the 125I-labelled form; method in brief: as §1
[5] = biological target: T1, Sodium- and chloride-dependent glycine transporter 1 (Rattus norvegicus); experiment: Binding affinity to GlyT1 in rat brain midbrain at 0.03 to 0.04 nM preincubated for 20 mins in binding buffer before compound addition measured after 30 mins by autoradiography in presence of 0.01 mM GlyT1 inhibitor SSR504734 relative to control; assay type: tissue-based; settings: tested as the 125I-labelled form; method in brief: as §1
[6] = biological target: T1, Sodium- and chloride-dependent glycine transporter 1 (Rattus norvegicus); experiment: Binding affinity to GlyT1 in rat brain hippocampus at 0.03 to 0.04 nM preincubated for 20 mins in binding buffer before compound addition measured after 30 mins by autoradiography in presence of 10 mM GlyT1 substrate glycine relative to control; assay type: tissue-based; settings: tested as the 125I-labelled form; method in brief: as §1
[7] = biological target: T1, Sodium- and chloride-dependent glycine transporter 1 (Rattus norvegicus); experiment: Binding affinity to GlyT1 in rat brain medullary region at 0.03 to 0.04 nM preincubated for 20 mins in binding buffer before compound addition measured after 30 mins by autoradiography in presence of 10 mM GlyT1 substrate glycine relative to control; assay type: tissue-based; settings: tested as the 125I-labelled form; method in brief: as §1
[8] = biological target: T1, Sodium- and chloride-dependent glycine transporter 1 (Rattus norvegicus); experiment: Binding affinity to GlyT1 in rat brain striatum at 0.03 to 0.04 nM preincubated for 20 mins in binding buffer before compound addition measured after 30 mins by autoradiography in presence of 0.01 mM GlyT1 inhibitor SSR504734 relative to control; assay type: tissue-based; settings: tested as the 125I-labelled form
[9] = biological target: T1, Sodium- and chloride-dependent glycine transporter 1 (Rattus norvegicus); experiment: Binding affinity to GlyT1 in rat brain cerebral cortex at 0.03 to 0.04 nM preincubated for 20 mins in binding buffer before compound addition measured after 30 mins by autoradiography in presence of GlyT1 inhibitor N-Me-SSR504734 relative to control; assay type: tissue-based; settings: tested as the 125I-labelled form; method in brief: as §1
[10] = biological target: T1, Sodium- and chloride-dependent glycine transporter 1 (Rattus norvegicus); experiment: Binding affinity to GlyT1 in rat brain midbrain at 0.03 to 0.04 nM preincubated for 20 mins in binding buffer before compound addition measured after 30 mins by autoradiography in presence of 0.01 mM NMDA receptor glycine site antagonist L-701,324 relative to control; assay type: tissue-based; settings: tested as the 125I-labelled form
[11] = biological target: T1, Sodium- and chloride-dependent glycine transporter 1 (Rattus norvegicus); experiment: Binding affinity to GlyT1 in rat brain medullary region at 0.03 to 0.04 nM preincubated for 20 mins in binding buffer before compound addition measured after 30 mins by autoradiography in presence of 1 mM GlyT1 substrate glycine relative to control; assay type: tissue-based; settings: tested as the 125I-labelled form; method in brief: as §1
Intestine = experiment: Drug uptake in ddY mouse intestine at 11.1 kBq, iv after 60 min by gamma counting; assay type: ADME, organism-based; settings: in vivo, 1 h
Method in brief: (§2)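 Male ddY mice (6 weeks, 30–35 g) received about 11.1 kBq [125I]tracer in 0.1 mL i.v. via tail vein. Killed at set times, organs dissected and weighed, radioactivity gamma counted. Reported as % injected dose/g tissue, mean ± SD, n = 5–6.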

Liver [12] = experiment: Drug uptake in ddY mouse liver at 11.1 kBq, iv after 30 min by gamma counting; assay type: ADME, organism-based; settings: in vivo, 0.5 h
Method in brief: (§3)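 Male ddY mice (6 weeks, 30–35 g) were given about 11.1 kBq of [125I]tracer in 0.1 mL i.v. via the tail vein. At each time point the animals were killed and organs dissected, weighed and gamma-counted. Uptake is expressed as % injected dose per gram of tissue, mean ± SD, n = 5–6.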

Liver [13] = experiment: Drug uptake in ddY mouse liver at 11.1 kBq, iv after 5 min by gamma counting; assay type: ADME, organism-based; settings: in vivo; method in brief: as §3
Brain [14] = experiment: Drug uptake in ddY mouse brain at 11.1 kBq, iv after 15 min by gamma counting; assay type: ADME, organism-based; settings: in vivo; method in brief: as §2
[15] = Lipophilicity, log D of the compound at pH 7.4; assay type: physicochemical; settings: buffer
Spleen = experiment: Drug uptake in ddY mouse spleen at 11.1 kBq, iv after 5 min by gamma counting; assay type: ADME, organism-based; settings: in vivo; method in brief: as §3
Blood [16] = experiment: Drug uptake in ddY mouse blood at 11.1 kBq, iv after 0.5 min by gamma counting; assay type: ADME, organism-based; settings: in vivo; method in brief: as §2
Blood [17] = experiment: Drug uptake in ddY mouse blood at 11.1 kBq, iv after 15 min by gamma counting; assay type: ADME, organism-based; settings: in vivo; method in brief: as §2
Nucleic Acid = experiment: Ratio of drug level in brain to blood in ddY mouse at 11.1 kBq, iv after 30 min by gamma counting; assay type: ADME, organism-based; settings: 0.5 h
Brain [18] = experiment: Drug uptake in ddY mouse brain at 11.1 kBq, iv after 180 min by gamma counting; assay type: ADME, organism-based; settings: in vivo, 3 h; method in brief: as §2
Mus musculus = experiment: In vivo binding affinity to GlyT1 in ddY mouse brain midbrain at 33.3 kBq, iv after 30 mins in presence of N-Me-SSR504734 2 mg/kg, iv administered 15 mins prior to compound administration relative to control; assay type: functional

- Activity [1]: 89.6%
- Activity [2]: 20.6%
- Activity [3]: 91.4%
- Activity [4]: 104%
- Activity [5]: 28.9%
- Activity [6]: 71.5%
- Activity [7]: 61.2%
- Activity [8]: 50.2%
- Activity [9]: 37.5%
- Activity [10]: 81.3%
- Activity [11]: 104%
Structure (SMILES): CN1CCCC[C@H]1[C@@H](NC(=O)c1cccc(C(F)(F)F)c1I)c1ccccc1

- Drug uptake (Intestine): 9.59 % ID/g
- Drug uptake (Liver [12]): 14.74 % ID/g
- Drug uptake (Liver [13]): 9.25 % ID/g
- Drug uptake (Brain [14]): 1.68 % ID/g
- logD [15]: 2.86
- Drug uptake (Spleen): 5.11 % ID/g
- Drug uptake (Blood [16]): 1.35 % ID/g
- Drug uptake (Blood [17]): 0.69 % ID/g
- Ratio (Nucleic Acid): 2.46
- Drug uptake (Brain [18]): 0.73 % ID/g
Structure (SMILES): CN1CCCC[C@H]1[C@@H](NC(=O)c1cccc(C(F)(F)F)c1[125I])c1ccccc1
- Activity (Mus musculus): 55%
